pIC50: −log10 of the molar value. Where a SMILES comes first, the peptide text is derived from it. [ ]: non-standard residue; d: D form. ξ: configuration not given here. ξAla(9-anthryl) = NC(Cc1c2ccccc2cc2ccccc12)C(=O)O; Dip = N[C@H](C(=O)O)C(c1ccccc1)c1ccccc1; ξBip = NC(Cc1ccc(-c2ccccc2)cc1)C(=O)O; ξDip = NC(C(=O)O)C(c1ccccc1)c1ccccc1; ξ1Nal = NC(Cc1cccc2ccccc12)C(=O)O; ξ2Nal = NC(Cc1ccc2ccccc2c1)C(=O)O; ξOrn = NCCCC(N)C(=O)O; ξDab = NCCC(N)C(=O)O; ξDap = NCC(N)C(=O)O
Tests used:
[1] = Stability in pooled and cryopreserved rat hepatocytes assessed as intrinsic clearance measured per 10^6 cells at 1 uM measured for 90 mins by LC-MS/MS analysis; type: ADME, cell-based, Hepatocyte; settings: read-out: CLH
Procedure, shortened: (§1)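 Pooled cryopreserved hepatocytes at 0.5 million cells/mL, incubated at about 37 °C with 1 μM initial peptide. Supernatant after centrifugation analysed by LC–MS/MS (MRM) using a D-Trp7,9,10-substance P internal standard. Peak height was referenced to time zero, and t1/2 = −0.693/slope of ln concentration vs time. Clint = 0.693/t1/2 × Vinc per million cells. Testosterone, midazolam and 4-methylumbelliferone were the positive controls. Duplicates; mean of two experiments.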

[2] = Stability in pooled and cryopreserved human hepatocytes assessed as half life at 1 uM measured for 90 mins by LC-MS/MS analysis; type: ADME, cell-based, Hepatocyte
Procedure, shortened: (§2)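 Pooled cryopreserved rat or human hepatocytes, 0.5 million cells/mL, ~37 °C, peptide at 1 μM initial. Supernatants analysed by LC–MS/MS with peak height referenced to time zero. t1/2 = −0.693/slope of ln concentration vs time. Duplicate experiments. Testosterone, midazolam and 4-methylumbelliferone served as metabolic-competence controls.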

[3] = Stability in pooled and cryopreserved human hepatocytes assessed as intrinsic clearance measured per 10^6 cells at 1 uM measured for 90 mins by LC-MS/MS analysis; type: ADME, cell-based, Hepatocyte; settings: read-out: CLH; procedure, shortened: as §1
[4] = Stability in pooled and cryopreserved rat hepatocytes assessed as half life at 1 uM measured for 90 mins by LC-MS/MS analysis; type: ADME, cell-based, Hepatocyte; procedure, shortened: as §2
A20 = test: Cytotoxicity against mouse A20 lymphoma cells assessed as inhibition of cell proliferation incubated for 4 hrs by MTT assay; type: functional, cell-based; settings: A20, 4 h
Procedure, shortened: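 Murine A20 cells cultured in RPMI-1640 with 2 mM L-glutamine, 1.5 g/L sodium bicarbonate, 4.5 g/L glucose, 10 mM HEPES, 1.0 mM sodium pyruvate, 0.05 mM 2-mercaptoethanol and 10% FBS, without antibiotics, at 37 °C, 5% CO2. IC50 from three or more independent measurements, given as mean ± SD.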

[5] = Cytotoxicity against mouse AT84 cells assessed as inhibition of cell proliferation incubated for 4 hrs by MTT assay; type: functional, cell-based; settings: AT84, 4 h
[6] = Cytotoxicity against human MRC5 cells assessed as inhibition of cell proliferation incubated for 4 hrs by MTT assay; type: toxicity, cell-based
Procedure, shortened: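 MRC-5 human embryonic lung fibroblasts cultured in MEM with 2 mM L-glutamine and 10% FBS, without antibiotics, at 37 °C in humidified 5% CO2. Cultures were tested for mycoplasma. IC50 from three or more independent measurements, given as mean ± SD.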

| SMILES | hepatocyte CLint at 1 µM [1] | half-life at 1 µM [2] | hepatocyte CLint at 1 µM [3] | half-life at 1 µM [4] | pIC50 (A20) | pIC50 [5] | IC50 at 4 h [6] |
| --- | --- | --- | --- | --- | --- | --- | --- |
| Cc1ncc2n1-c1ccc(Cl)cc1C(c1ccccc1F)=NC2 [MIDAZOLAM] | 51 µL/min/1e6 cells | > 200 min | < 7 µL/min/1e6 cells | 27 min | – | – | – |
| NCCCC[C@H](NC(=O)[C@H](Cc1c[nH]c2ccccc12)NC(=O)[C@H](Cc1c[nH]c2ccccc12)NC(=O)[C@H](CCCCN)NC(=O)[C@H](CCCCN)NC(=O)[C@H](Cc1c[nH]c2ccccc12)NC(=O)[C@H](Cc1c[nH]c2ccccc12)NC(=O)[C@H](CCCCN)NC(=O)[C@@H](N)CCCCN)C(N)=O (H-KKWWKKWWK-NH2) | – | – | – | – | 4.43 | 4.51 | > 357 µM |
| NCCCC[C@H](NC(=O)C(NC(=O)[C@H](Cc1c[nH]c2ccccc12)NC(=O)[C@H](CCCCN)NC(=O)[C@H](CCCCN)NC(=O)[C@@H](N)Cc1c[nH]c2ccccc12)C(c1ccccc1)c1ccccc1)C(N)=O (stereo not given in full) (H-WKKW[ξDip]K-NH2) | – | – | – | – | 3.61 | – | 460 µM |
| NCCC(N)C(=O)NC(CCN)C(=O)N[C@@H](Cc1c[nH]c2ccccc12)C(=O)NC(C(=O)NC(CCN)C(=O)NC(CCN)C(=O)N[C@@H](Cc1c[nH]c2ccccc12)C(=O)N[C@@H](Cc1c[nH]c2ccccc12)C(=O)NC(CCN)C(N)=O)C(c1ccccc1)c1ccccc1 (stereo not given in full) (H-[ξDab][ξDab]W[ξDip][ξDab][ξDab]WW[ξDab]-NH2) | – | – | – | – | 5.08 | 4.84 | 97.7 µM |
| NCCCC[C@H](NC(=O)[C@H](Cc1c[nH]c2ccccc12)NC(=O)C(NC(=O)[C@H](CCCCN)NC(=O)[C@H](CCCCN)NC(=O)[C@H](Cc1c[nH]c2ccccc12)NC(=O)[C@H](Cc1c[nH]c2ccccc12)NC(=O)[C@H](CCCCN)NC(=O)[C@@H](N)CCCCN)C(c1ccccc1)c1ccccc1)C(N)=O (stereo not given in full) (H-KKWWKK[ξDip]WK-NH2) | – | – | – | – | 4.91 | 4.60 | 102 µM |
| NCCCC[C@H](NC(=O)[C@H](Cc1c[nH]c2ccccc12)NC(=O)[C@H](Cc1c[nH]c2ccccc12)NC(=O)[C@H](CCCCN)NC(=O)[C@H](CCCCN)NC(=O)C(Cc1cccc2ccccc12)NC(=O)[C@H](Cc1c[nH]c2ccccc12)NC(=O)[C@H](CCCCN)NC(=O)[C@@H](N)CCCCN)C(N)=O (stereo not given in full) (H-KKW[ξ1Nal]KKWWK-NH2) | – | – | – | – | 4.62 | 4.58 | 238 µM |
| NCCCC[C@H](NC(=O)C(NC(=O)[C@H](Cc1c[nH]c2ccccc12)NC(=O)[C@H](CCCCN)NC(=O)[C@H](CCCCN)NC(=O)C(NC(=O)[C@H](Cc1c[nH]c2ccccc12)NC(=O)[C@H](CCCCN)NC(=O)[C@@H](N)CCCCN)C(c1ccccc1)c1ccccc1)C(c1ccccc1)c1ccccc1)C(N)=O (stereo not given in full) (H-KKW[ξDip]KKW[ξDip]K-NH2) | – | – | – | – | 4.92 | 4.82 | 80 µM |
| NCCCC[C@H](NC(=O)C(NC(=O)[C@H](Cc1c[nH]c2ccccc12)NC(=O)[C@H](CCCCN)NC(=O)[C@H](CCCCN)NC(=O)[C@H](Cc1c[nH]c2ccccc12)NC(=O)[C@@H](N)Cc1c[nH]c2ccccc12)C(c1ccccc1)c1ccccc1)C(N)=O (stereo not given in full) (H-WWKKW[ξDip]K-NH2) | – | – | – | – | 4.69 | – | 53.2 µM |
| NCCCC[C@H](NC(=O)C(NC(=O)[C@H](Cc1c[nH]c2ccccc12)NC(=O)[C@H](CCCCN)NC(=O)[C@H](CCCCN)NC(=O)[C@H](Cc1c[nH]c2ccccc12)NC(=O)[C@H](Cc1c[nH]c2ccccc12)NC(=O)[C@@H](N)CCCCN)C(c1ccccc1)c1ccccc1)C(N)=O (stereo not given in full) (H-KWWKKW[ξDip]K-NH2) | – | – | – | – | 4.87 | – | 43.9 µM |
| NCCCC[C@H](NC(=O)[C@H](Cc1c[nH]c2ccccc12)NC(=O)[C@H](Cc1c[nH]c2ccccc12)NC(=O)[C@H](CCCCN)NC(=O)[C@H](CCCCN)NC(=O)[C@H](Cc1c[nH]c2ccccc12)NC(=O)C(NC(=O)[C@H](CCCCN)NC(=O)[C@@H](N)CCCCN)C(c1ccccc1)c1ccccc1)C(N)=O (stereo not given in full) (H-KK[ξDip]WKKWWK-NH2) | – | – | – | – | 4.29 | 4.44 | 488 µM |
| NCCCC[C@H](NC(=O)[C@H](Cc1c[nH]c2ccccc12)NC(=O)[C@H](Cc1c[nH]c2ccccc12)NC(=O)[C@H](CCCCN)NC(=O)[C@H](CCCCN)NC(=O)C(Cc1ccc2ccccc2c1)NC(=O)[C@H](Cc1c[nH]c2ccccc12)NC(=O)[C@H](CCCCN)NC(=O)[C@@H](N)CCCCN)C(N)=O (stereo not given in full) (H-KKW[ξ2Nal]KKWWK-NH2) | – | – | – | – | 4.59 | 4.53 | 257 µM |
| NCCCC(N)C(=O)NC(CCCN)C(=O)N[C@@H](Cc1c[nH]c2ccccc12)C(=O)NC(C(=O)NC(CCCN)C(=O)NC(CCCN)C(=O)N[C@@H](Cc1c[nH]c2ccccc12)C(=O)N[C@@H](Cc1c[nH]c2ccccc12)C(=O)NC(CCCN)C(N)=O)C(c1ccccc1)c1ccccc1 (stereo not given in full) (H-[ξOrn][ξOrn]W[ξDip][ξOrn][ξOrn]WW[ξOrn]-NH2) | – | – | – | – | 4.66 | 4.64 | 323 µM |
| NCCCC[C@H](NC(=O)[C@H](Cc1c[nH]c2ccccc12)NC(=O)[C@H](Cc1c[nH]c2ccccc12)NC(=O)[C@H](CCCCN)NC(=O)[C@H](CCCCN)NC(=O)[C@@H](NC(=O)[C@H](Cc1c[nH]c2ccccc12)NC(=O)[C@H](CCCCN)NC(=O)[C@@H](N)CCCCN)C(c1ccccc1)c1ccccc1)C(N)=O (H-KKW[Dip]KKWWK-NH2) | – | – | – | – | 3.87 | 3.95 | > 347 µM |
| NCCCC[C@H](NC(=O)[C@H](Cc1c[nH]c2ccccc12)NC(=O)[C@H](Cc1c[nH]c2ccccc12)NC(=O)[C@H](CCCCN)NC(=O)[C@H](CCCCN)NC(=O)C(NC(=O)[C@H](Cc1c[nH]c2ccccc12)NC(=O)[C@H](CCCCN)NC(=O)[C@@H](N)CCCCN)C(c1ccccc1)c1ccccc1)C(N)=O (stereo not given in full) (H-KKW[ξDip]KKWWK-NH2) | – | – | – | – | 4.59 | 4.61 | 287 µM |
| C[C@]12CC[C@H]3[C@@H](CCC4=CC(=O)CC[C@@]43C)[C@@H]1CC[C@@H]2O [TESTOSTERONE] | 811 µL/min/1e6 cells | – | 333 µL/min/1e6 cells | – | – | – | – |
| NCC(N)C(=O)NC(CN)C(=O)N[C@@H](Cc1c[nH]c2ccccc12)C(=O)NC(C(=O)NC(CN)C(=O)NC(CN)C(=O)N[C@@H](Cc1c[nH]c2ccccc12)C(=O)N[C@@H](Cc1c[nH]c2ccccc12)C(=O)NC(CN)C(N)=O)C(c1ccccc1)c1ccccc1 (stereo not given in full) (H-[ξDap][ξDap]W[ξDip][ξDap][ξDap]WW[ξDap]-NH2) | – | – | – | – | 4.17 | 3.81 | 516 µM |
| NCCCC[C@H](NC(=O)[C@H](Cc1c[nH]c2ccccc12)NC(=O)[C@H](Cc1c[nH]c2ccccc12)NC(=O)[C@H](CCCCN)NC(=O)[C@H](CCCCN)NC(=O)C(Cc1c2ccccc2cc2ccccc12)NC(=O)[C@H](Cc1c[nH]c2ccccc12)NC(=O)[C@H](CCCCN)NC(=O)[C@@H](N)CCCCN)C(N)=O (stereo not given in full) (H-KKW[ξAla(9-anthryl)]KKWWK-NH2) | – | – | – | – | 5.03 | 4.96 | 40 µM |
| Cc1cc(=O)oc2cc(O)ccc12 [HYMECROMONE] | 373 µL/min/1e6 cells | 11 min | 127 µL/min/1e6 cells | 4 min | – | – | – |
| NCCCC[C@H](NC(=O)[C@H](Cc1c[nH]c2ccccc12)NC(=O)[C@H](Cc1c[nH]c2ccccc12)NC(=O)[C@H](CCCCN)NC(=O)[C@H](CCCCN)NC(=O)C(Cc1ccc(-c2ccccc2)cc1)NC(=O)[C@H](Cc1c[nH]c2ccccc12)NC(=O)[C@H](CCCCN)NC(=O)[C@@H](N)CCCCN)C(N)=O (stereo not given in full) (H-KKW[ξBip]KKWWK-NH2) | – | – | – | – | 4.73 | 4.56 | 174 µM |

Source: ChEMBL document CHEMBL5257020, “Discovery of a 9-mer Cationic Peptide (LTX-315) as a Potential First in Class Oncolytic Peptide” (J Med Chem, 2016)
